Measurements collected from several papers.
Lines come from different studies, so protocols differ.
Organism: Escherichia coli
Effect on: microbial growth

| SMILES | technique | cells | strain | time | notes | MIC |
| --- | --- | --- | --- | --- | --- | --- |
| CNC(=O)c1cc(Oc2ccc(NC(=O)Nc3ccc(Cl)c(C(F)(F)F)c3)cc2)ccn1 |  |  | CFT073 |  |  | > 100 µM |
| O=[N+]([O-])c1ccc(-c2nc3cccc(O)c3[nH]2)o1 | broth dilution |  | ATTC25922 |  |  | 2 µg/mL |
| CN(C)[C@@H]1C(O)=C(C(N)=O)C(=O)[C@@]2(O)C(O)=C3C(=O)c4c(O)cccc4[C@@](C)(O)[C@H]3C[C@@H]12 |  |  | ATCC25922 |  |  | 4 µg/mL |
| Cc1ccc2nc(-c3ccc(Cl)c(Cl)c3)n(Cc3ccccc3)c2c1 | broth dilution |  | ATCC25922 |  |  | 32 µg/mL |
| COc1c(C)c(OS(=O)(=O)c2ccc3ccccc3c2)c(C)c(O)c1C(=O)/C=C/c1ccccc1 | broth dilution |  | ATCC25922 |  |  | 5000 µg/mL |
| O=C(O)c1cn(C2CC2)c2cc(N3CCNCC3)c(F)cc2c1=O |  |  |  |  |  | 1.6 µg/mL |
| CCCCCCC/C=C/C(=O)N1C(=O)/C(=C(\O)C2CCNCC2)C(=O)C1CC(C)C (centres unmarked) |  | K12 | K12 |  |  | 25 µg/mL |
| CC1=NN(CNC(=O)c2ccccn2)C(=O)C1=NNn1c(-c2ccccc2)nc2ccccc2c1=O | broth dilution |  |  | 24 h |  | 52 µM |
| CNc1cccc2cc(C(=O)NCCc3cccc(C(=O)O)c3)c(=O)[nH]c12 | broth dilution |  | ATCC25922 |  |  | > 64 µg/mL |
| CCCCCCC#Cc1cncc(-c2nnc(SCc3ccc([N+](=O)[O-])o3)n2C)c1 |  |  |  |  |  | ≥ 20 µg/mL |
| COc1cccc(NCc2ccc(Oc3ccccn3)cc2)c1 |  |  |  |  |  | > 50 µg/mL |
| C[C@@H](O)[C@H]1C(=O)N2C(C(=O)O)=C(S[C@@H]3CN[C@H](C(=O)N(C)C)C3)[C@H](C)[C@H]12 | broth dilution |  | ATCC35218 |  |  | ≤ 0.125 µg/mL |
| COc1cccc(-c2nc3ccccc3n2Cc2ccccc2)c1 | broth dilution |  | ATCC25922 |  |  | 128 µg/mL |
| C/C(=C\c1ccc(C#N)cc1)C(=O)Nc1ccc(C(=O)N[C@@H](CC(N)=O)C(=O)Nc2ccc(C(=O)Nc3ccc(C(=O)Nc4ccc(C(=O)O)cc4)c(O)c3OCC(C)C)cc2)cc1 |  |  | DSM1116 |  |  | 0.5 µg/mL |
| Cc1ccc(C)n1-c1ccc(-c2nnc(-c3ccc(N(C)C)cc3)[nH]2)cc1 | broth dilution |  | ATCC10536 | 18 h |  | 250 µg/mL |
| Cc1ccc2nc(-c3c(F)cccc3Cl)[nH]c2c1 | broth dilution |  | ATCC25922 |  |  | 128 µg/mL |
| CC(C)Oc1c(NC(=O)c2ccc(NC(=O)[C@H](CC(N)=O)NC(=O)c3ccc(NC(=O)C(C)Sc4ccc(C#N)cc4)cc3)cc2)ccc(C(=O)Nc2ccc(C(=O)O)cc2)c1O (some centres unmarked) |  |  | DSM1116 |  |  | 0.25 µg/mL |
| NCCCNC1CCCCc2c1[nH]c1ccc(Br)cc21 (centres unmarked) | broth dilution |  | ATCC25922 |  |  | 16 µg/mL |
| N=C(N)c1ccc(OCCCCCCCCCOc2ccc(C(=N)N)cc2)cc1 | broth dilution |  | BW25113 |  |  | > 25 µg/mL |
| CC(C)Oc1c(NC(=O)c2ccc(NC(=O)[C@H](CC(N)=O)NC(=O)c3ccc(NC(=O)c4ccc(C#N)nc4)cc3)cc2)ccc(C(=O)Nc2ccc(C(=O)O)cc2)c1O |  |  | DSM1116 |  |  | ≤ 0.03 µg/mL |
| CCCCCCCCCCCC(=O)Oc1c(C)c(O)c(C(=O)/C=C/c2ccccc2)c(OC)c1C | broth dilution |  | ATCC25922 |  |  | 5000 µg/mL |
| N=C(N)c1ccccc1OCc1ccc(COc2ccccc2C(=N)N)cc1 | broth dilution |  | BW25113 |  |  | > 200 µg/mL |
| CCCCCCC/C=C/C(=O)N1C(=O)/C(=C(\O)c2ccc(O)cc2)C(=O)C1CC(C)C (centres unmarked) |  | K12 | K12 |  |  | > 200 µg/mL |
| N=C(N)c1ccc(OCc2cccc(COc3ccc(C(=N)N)cc3)c2)cc1 | broth dilution |  | W3110 |  |  | 100 µg/mL |
| Cc1ccc2nc(-c3ccc(F)cc3)n(Cc3ccccc3)c2c1 | broth dilution |  | ATCC25922 |  |  | 128 µg/mL |
| N=C(N)c1ccc(OCCC(CCOc2ccc(C(=N)N)cc2)c2ccccc2)cc1 (centres unmarked) | broth dilution |  | W3110 |  |  | 200 µg/mL |
| Cc1ccc2nc(-c3ccc(Cl)cc3)n(Cc3ccccc3Cl)c2c1 | broth dilution |  | ATCC25922 |  |  | 64 µg/mL |

| SMILES | technique | cells | strain | time | notes | MIC |
| --- | --- | --- | --- | --- | --- | --- |
| CC(C)Oc1c(NC(=O)c2ccc(NC(=O)[C@H](CC(N)=O)NC(=O)c3ccc(NC(=O)c4ccc(C#N)cc4)cc3)cc2)ccc(C(=O)Nc2cccc(C(=O)O)c2)c1O |  |  | DSM1116 |  |  | 0.5 µg/mL |
| CCCc1nc(Cl)c2c(c1O)C(=O)C1=C(O)[C@]3(O)C(=O)C(C(N)=O)=C(O)[C@@H](N(C)C)[C@@H]3C[C@@H]1C2.Cl | broth dilution |  | ATCC25922 |  |  | 16 µg/mL |
| N=C(N)c1cccc(OCc2ccccc2COc2cccc(C(=N)N)c2)c1 | broth dilution |  | BW25113 |  |  | > 200 µg/mL |
| Cc1ccc(C)n1-c1ccc(-c2nnc(-c3ccccc3Cl)[nH]2)cc1 | broth dilution |  | ATCC10536 | 18 h |  | 250 µg/mL |
| CCOc1ccc(-c2nc3cc(-c4nc5cc(N6CCN(C)CC6)ccc5[nH]4)ccc3[nH]2)cc1 | broth dilution |  | 25922 | 24 h |  | 8 to 16 µg/mL |
| O=C(Cc1cc(O)c(O)c(O)c1)NCCCCCCCC[P+](c1ccccc1)(c1ccccc1)c1ccccc1.[Br-] | broth dilution |  | ATCC25922 | 18 h |  | > 32 µg/mL |
| N=C(N)c1ccc(OCc2ccccc2COc2ccc(C(=N)N)cc2)cc1 |  |  | BW25113 |  |  | > 200 µg/mL |
| CC(C)Oc1c(NC(=O)c2ccc(NC(=O)[C@H](CC(N)=O)NC(=O)c3ccc(NC(=O)c4cccc([N+](=O)[O-])c4)cc3)cc2)ccc(C(=O)Nc2ccc(C(=O)O)cc2)c1O |  |  | DSM1116 |  |  | > 64 µg/mL |
| N=C(N)c1ccc(OCc2ccc(-c3ccccc3)cc2COc2ccc(C(=N)N)cc2)cc1 |  |  | BW25113 |  |  | ≥ 200 µg/mL |
| CC1(C)S[C@@H]2[C@H](NC(=O)[C@H](N)c3ccccc3)C(=O)N2[C@H]1C(=O)O | broth dilution |  | ATCC25922 |  |  | 8 µg/mL |
| CSc1ccc(-c2nc3ccc(C)cc3n2Cc2ccccc2)cc1 | broth dilution |  | ATCC25922 |  |  | 128 µg/mL |
| CCn1cc(C(=O)O)c(=O)c2cc(F)c(N3CCNCC3)cc21 | broth dilution |  | ATCC10536 | 18 h |  | ≤ 1 µg/mL |
| CO[C@H]1/C=C/O[C@@]2(C)Oc3c(C)c(O)c4c(O)c(c(/C=N/N5CCN(C)CC5)c(O)c4c3C2=O)NC(=O)/C(C)=C\C=C\[C@H](C)[C@H](O)[C@@H](C)[C@@H](O)[C@@H](C)[C@H](OC(C)=O)[C@@H]1C |  |  | ATCC25922 |  |  | 4 µg/mL |
| Cc1ccc2nc(-c3ccncc3)[nH]c2c1 | broth dilution |  | ATCC25922 |  |  | 64 µg/mL |
| N=C(N)c1ccc(OCc2ccc(Br)cc2COc2ccc(C(=N)N)cc2)cc1 | broth dilution |  | W3110 |  |  | 200 µg/mL |
| CC1=NN(CNc2ccc(C(=O)O)cc2)C(=O)C1=NNn1c(-c2ccccc2)nc2ccccc2c1=O | broth dilution |  |  | 24 h |  | 50.5 µM |
| C/C(=C\c1ccc(O)cc1)C(=O)Nc1ccc(C(=O)N[C@@H](CC(N)=O)C(=O)Nc2ccc(C(=O)Nc3ccc(C(=O)Nc4ccc(C(=O)O)cc4)c(O)c3OC(C)C)cc2)cc1 |  |  | DSM1116 |  |  | 0.25 µg/mL |
| CCCCCCC/C=C/C(=O)N1C(=O)/C(=C(\O)c2ccncc2)C(=O)C1CC(C)C (centres unmarked) |  | K12 | K12 |  |  | > 200 µg/mL |
| Cc1ccc2nc(-c3ccc(Cl)cc3)[nH]c2c1 | broth dilution |  | ATCC25922 |  |  | 256 µg/mL |
| CC(C)COc1c(NC(=O)c2ccc(NC(=O)[C@H](CC(N)=O)NC(=O)c3ccc(NC(=O)c4ccc(C#N)cc4)cc3)cc2)ccc(C(=O)Nc2ccc(C(=O)O)cc2)c1O |  |  | DSM1116 |  |  | 0.25 µg/mL |
| O=C(CCCCCCCCCC[P+](c1ccccc1)(c1ccccc1)c1ccccc1)Nc1ccc(O)c(O)c1.[Br-] | broth dilution |  | ATCC25922 | 18 h |  | > 32 µg/mL |
| COc1c(C)c(OC(=O)c2ccc(C)cc2)c(C)c(O)c1C(=O)/C=C/c1ccccc1 | broth dilution |  | ATCC25922 |  |  | 5000 µg/mL |
| Fc1ccccc1NCc1ccc(Oc2ccccn2)cc1 |  |  |  |  |  | > 25 µg/mL |
| Cc1c(CN(C)C(=O)/C=C/c2cnc3c(c2)CC(NC(=O)OC(C)(C)C)C(=O)N3)oc2ccccc12 (centres unmarked) | broth dilution |  | MG1655 |  | clinical isolate | > 32 µg/mL |
| C[C@H](CCC(=O)NCCCNCCCCNCCCN)[C@H]1CC[C@H]2[C@@H]3CC[C@@H]4C[C@H](O)CC[C@]4(C)[C@H]3CC[C@]12C | broth dilution |  | MG1655 | 20 h |  | 128 µg/mL |
| CC(C)Oc1c(NC(=O)c2ccc(NC(=O)[C@H](CC(N)=O)NC(=O)c3ccc(NC(=O)c4ccc(NC(=O)c5ccc([N+](=O)[O-])cc5)cc4)cc3)cc2)ccc(C(=O)Nc2ccc(C(=O)O)cc2)c1O |  |  | DSM1116 |  |  | 0.5 µg/mL |
